Activity calls are given as the source filed them. The calls are words filed in the database; no cut-off is given here.

The nature of data set [1]: Inhibition of Dengue virus NS5 polymerase assessed as inhibition of radiolabeled guanosine incorporation into homopolymeric cytosine RNA template by liquid scintillation counting. A digest of the protocol:
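DENV-2 NS5 polymerase, produced and purified by a prior method, assayed by radiolabeled guanosine incorporation on a homopolymeric cytosine RNA template. IC50 fitted by % enzyme activity = 100/[…], with I the inhibitor concentration; 3′-deoxy-GTP served as reference.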

The subject of a further data set is Chikungunya virus. In words: Antiviral activity against Chikungunya virus infected in Vero cells assessed as inhibition of virus-induced cytopathic effect after 6 to 7 days by MTS assay. It counts as functional, cell-based. On the technique in general: Damage to the host cells serves as the signal in cytopathic effect assays.
Another data set concerns Vero. Description: (§1) Cytotoxicity against African green monkey Vero cells after 6 to 7 days by MTS assay. It counts as cell-based. The settings on record: chlorocebus sabaeus, vero. A digest of the protocol: (§2)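 Vero cells (subcultured 1:4, grown 7 days) seeded at 25 000 cells per well with serial compound dilutions in MEM Rega3 with 2% FCS, L-glutamine and bicarbonate. Incubated 6−7 days at 37 °C, 5% CO2. Medium then replaced with 5% MTS in phenol red-free medium for 1.5 h, A498 read. CC50 taken from dose−response curves as % of controls; multiple independent experiments.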
For orientation: Tetrazolium assays rely on reduction of a dye to a coloured formazan, in cell work by metabolically active cells.

A short description of data set [2]: as §1. The data set is classed as cell-based. The settings on record: chlorocebus sabaeus, Vero cells. In a few lines: as §2

`O=C(OC[C@H]1O[C@@H](Oc2ccc(O)cc2COC(=O)[C@@]2(O)[C@H](O)C=CC(=O)[C@@H]2O)[C@H](O)[C@@H](OC(=O)c2ccccc2)[C@@H]1O)c1ccccc1` [FLACOURTOSIDE E]: the IC50 (usually the concentration at which inhibition is half-maximal) in data set [1] was 13.4 µM. The result in the data set with Chikungunya virus was inactive. For the same compound, in the data set with Vero, the Activity entry is reported as “Non-toxic”.
Regarding `O=Cc1cc(O)ccc1O[C@@H]1O[C@H](COC(=O)c2ccccc2)[C@@H](O)[C@H](O[C@@H]2O[C@H](COC(=O)c3ccccc3)[C@@H](O)[C@H](O)[C@H]2O)[C@H]1O` [FLACOURTOSIDE C], the IC50 in data set [1] was 23.8 µM. The result with Chikungunya virus was inactive.
In the case of `O=C(OC[C@H]1O[C@@H](Oc2ccc(O)cc2COC(=O)c2ccccc2O)[C@H](O)[C@@H](O)[C@@H]1O)c1ccccc1` [ITOSIDE H], the IC50 in data set [1] is 37.8 µM.
Still for that read-out and setting: next, `O=C(OC[C@H]1O[C@@H](Oc2ccc(O)cc2COC(=O)[C@@]2(O)[C@H](O)C=CC(=O)[C@@H]2O)[C@H](OC(=O)c2ccccc2)[C@@H](O)[C@@H]1O)c1ccccc1` [XYLOSMIN]: 24.3 µM.
Turning to `O=C(OC[C@H]1O[C@@H](Oc2ccc(O)cc2COC(=O)c2cccc(O)c2O)[C@H](OC(=O)c2ccccc2)[C@@H](O)[C@@H]1O)c1ccccc1` [SCOLOCHINENOSIDE D], the half-inhibitory concentration (IC50) in data set [1] stood at 9.5 µM. The Activity result with Vero was “Non-toxic”.
Consider `O=C(OC[C@H]1O[C@@H](Oc2ccc(O)cc2COC(=O)C2(O)CC(=O)[C@@H](O)[C@@H](O)[C@H]2O)[C@H](OC(=O)c2ccccc2)[C@@H](O)[C@@H]1O)c1ccccc1` (some centres undefined) [FLACOURTOSIDE D], for which, in data set [1], the IC50 stood at 35.5 µM. For the same compound, in the data set on Chikungunya virus, the result was inactive.
`C=C(C)[C@@H]1CC[C@]2(C(=O)O)CC[C@]3(C)[C@H](CC[C@@H]4[C@@]5(C)CC[C@H](OC(=O)/C=C/c6ccc(O)c(O)c6)C(C)(C)[C@@H]5CC[C@]43C)[C@@H]12`: the IC50 in data set [1] was found to be 0.85 µM. For the same compound, in data set [2], the CC50 (in general, the concentration at which the toxic effect on the cells reaches its halfway point) came to 6.9 µM.
`O=C(OC[C@H]1O[C@@H](Oc2ccc(O)cc2CO)[C@H](O)[C@@H](O)[C@@H]1O)c1ccccc1` [POLIOTHYRSOSIDE]: in data set [1], the half-inhibitory concentration (IC50) is above 50 µM.
Turning to `O=C(OC[C@H]1O[C@@H](Oc2ccc(O)cc2COC(=O)[C@@]2(O)[C@H](O)C=CC(=O)[C@@H]2OC(=O)c2ccccc2)[C@H](OC(=O)c2ccccc2)[C@@H](O)[C@@H]1O)c1ccccc1` [FLACOURTOSIDE F], the IC50 in data set [1] came to 39.8 µM. In addition, the result in the data set with Chikungunya virus was inactive.
For `Nc1nc2c(ncn2[C@@H]2O[C@H](COP(=O)(O)OP(=O)(O)OP(=O)(O)O)C[C@H]2O)c(=O)[nH]1`, the half-inhibitory concentration (IC50) in data set [1] amounted to 0.02 µM.
For the compound `O=Cc1cc(O)ccc1O[C@@H]1O[C@H](COC(=O)c2ccccc2)[C@@H](O)[C@H](O)[C@H]1O` [FLACOURTOSIDE B], the IC50 in data set [1] is 71.1 µM. Also, the outcome in the data set with Chikungunya virus was inactive.

Values taken from ChEMBL document CHEMBL2034852, “Flacourtosides A-F, phenolic glycosides isolated from Flacourtia ramontchi” (J Nat Prod, 2012).
